ChEMBL document CHEMBL1157913, “Development of a new generation of 4-aminoquinoline antimalarial compounds using predictive pharmacokinetic and toxicology models” (J Med Chem, 2010)

Columns and labels:
[1] = Permeability by PAMPA assay at pH 7.4; format: ADME
Outline: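 Double-sink PAMPA, GIT-0 lipid-coated filter. Donor 50 μM final (from DMSO stock) at pH 5.0, 6.2 or 7.4; acceptor pH 7.4. Stirred 30 min (40 μm aqueous boundary layer), constant humidity. Both compartments read by UV absorbance 250–500 nm; Pe (cm/s) calculated, four wells per pH, mean ± SD.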

[2] = Permeability by PAMPA assay at pH 6.2; format: ADME
[3] = Tmax in CD1 mouse at 50 mg/kg, po; format: ADME, organism-based; parameters: dose 50 mg/kg, route oral; conditions: in vivo
Outline: (§1)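 Male CD-1 mice given one 50 mg/kg oral gavage dose (n = 3), vehicle 0.9% saline or 5% DMSO/95% PEG300 depending on compound. Retro-orbital blood into EDTA under isoflurane at 15, 30, 60 min and 2, 4, 8, 10, 24, 48 h (3 mice per time point). Plasma analysed by LC-MS/MS; AUC0-t, Cmax, Tmax, t1/2 derived by noncompartmental software.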

[4] = Cmax in CD1 mouse at 50 mg/kg, po; format: ADME, organism-based; parameters: dose 50 mg/kg, route oral; conditions: in vivo; outline: as §1
[5] = AUClast in CD1 mouse at 50 mg/kg, po; format: ADME, organism-based; parameters: time 0 - last, dose 50 mg/kg, route oral; conditions: plasma; outline: as §1
[6] = Permeability by PAMPA assay at pH 5.0; format: ADME
[7] = Toxicity in po dosed CD1 mouse administered qd for 7 days; format: organism-based; conditions: in vivo
Outline: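 Male and female CD-1 mice (6–8 weeks, n = 5/sex/dose group) received oral gavage once daily for 7 days at 50, 100, 200 or 100, 200, 400 mg/kg/day, depending on the article. The article was suspended daily in 5% DMSO:95% PEG 300, and vehicle-treated animals served as controls. Body weights were taken predose, on day 4 and on day 8. Day-8 retro-orbital blood went to hematology and serum chemistry, followed by necropsy with histopathology and organ weights. MTD was estimated.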

Row | Compound | permeability [1] [×10⁻⁶ cm/s] | permeability [2] [×10⁻⁶ cm/s] | Tmax [3] [min] | Cmax [4] [nM] | AUC(0-t) [5] [µM·h] | permeability [6] [×10⁻⁶ cm/s] | MTD at 168 h [7] [mg/kg]
1 | CCN(CC)CCCC(C)Nc1ccnc2cc(Cl)ccc12 (stereo not drawn) [CHLOROQUINE] | 775 | 51 | 30 | 444 | 2.64 | – | –
2 | Clc1ccc2c(NCCCNCc3cccc4c3OCO4)ccnc2c1 | 2400 | 979 | 120 | 240 | 2.03 | 19 | 100
3 | CCCN(CCCNc1ccnc2cc(Cl)ccc12)CC1CC1 | 1109 | 2 | 30 | 437 | 6.79 | – | –
4 | CCN(CC)CCCC(C)Nc1ccnc2cc(C(F)(F)F)ccc12 (stereo not drawn) | 2704 | 235 | – | – | – | 2 | –
5 | COc1cccc(CNCCCNc2ccnc3cc(Cl)ccc23)c1O | 1363 | – | 240 | 65.9 | 0.62 | – | 400
6 | CCN(CC)CCCC(C)Nc1ccnc2cc(Oc3ccccc3)ccc12 (stereo not drawn) | – | – | 30 | 261 | 0.726 | – | –
